Data as given in ChEMBL document CHEMBL2417427, “High analgesic and anti-inflammatory in vivo activities of six new hybrids NSAIAs tetrahydropyran derivatives” (Bioorg Med Chem, 2013).
Active and inactive are the calls of the source. No cut-off for these calls is given here.

Legend:
Mus musculus [1] = test: Antinociceptive activity in po dosed Albino-Swiss mouse assessed as acetic acid-induced abdominal writhing compound administered 30 mins prior challenge measured over 30 mins post acetic acid challenge; type: functional; settings: Abdomen
Outline: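 Mice were dosed orally at 1, 5 and 10 mg/kg as a suspension in 5% ethyl acetate vehicle (5 mL/kg). Acetic acid 1.2% (v/v) was then given ip, and writhes (abdominal contraction, body stretching, hind-limb extension) were counted for 30 min from injection. n = 6 per group. ED50 (µmol/kg) was obtained by sigmoidal dose-response nonlinear regression.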

Mus musculus [2] = test: Toxicity in Albino-Swiss mouse assessed as forced motor activity at 10 mg/kg, po measured after 60 mins by rota-rod test; type: organism-based; set-up: dose 10 mg/kg, route oral; settings: in vivo, 1 h
Outline: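 Mice, 6 per group, trained twice the day before to stay 5 min on a rotating roller at 10 rev/min. Next day given 10 mg/kg p.o. (suspension in 5% ethyl acetate, 5 mL/kg) or vehicle, then placed on the roller 60 min later for 5 min. Read-out was number of falls; mean ± SD, ANOVA with Bonferroni.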

[3] = Acute toxicity in po dosed Albino-Swiss mouse assessed as disorientation administered as single dose measured after 5 hrs until day 14; type: organism-based; settings: in vivo
Outline: (§1)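 Oral single dose given as a suspension in 5% ethyl acetate (5 mL/kg), in increasing doses up to 2000 mg/kg, following WHO and OECD guidelines. Animals were observed from 5 h after dosing, then daily until day 14, for disorientation, hyperactivity, piloerection and hyperventilation. LD50 was fitted by nonlinear regression of percent deaths versus dose. n = 6 per group.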

[4] = Acute toxicity in po dosed Albino-Swiss mouse assessed as piloerection administered as single dose measured after 5 hrs until day 14; type: organism-based; settings: in vivo; outline: as §1
Mus musculus [5] = test: Antinociceptive activity in Albino-Swiss mouse assessed as increase in thermal-stimulus induced tail flick latency at 10 mg/kg, po measured over 20 to 120 mins; type: functional, organism-based; set-up: dose 10 mg/kg
Outline: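 Mice, 6 per group, dosed orally at 10 mg/kg as a suspension in 5% ethyl acetate vehicle (5 mL/kg). Light intensity set so baseline latency fell at 4–6 s; animals outside this range were excluded. Two pre-dose latencies averaged as baseline, then six readings at 20-min intervals. Reported as percentage increase over baseline per time point, or as AUC (trapezoid rule) over 20–120 min.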

[6] = Acute toxicity in po dosed Albino-Swiss mouse assessed as hyperventilation administered as single dose measured after 5 hrs until day 14; type: organism-based; settings: in vivo; outline: as §1
Mus musculus [7] = test: Toxicity in Albino-Swiss mouse assessed as spontaneous locomotor activity at 10 mg/kg, po measured after 60 mins by open-field test; type: organism-based; set-up: dose 10 mg/kg, route oral; settings: in vivo, 1 h
Outline: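 Oral dosing at 10 mg/kg (5% ethyl acetate suspension, 5 mL/kg) or vehicle, 6 mice per group. At 60 min each mouse was placed alone in a chamber with the floor divided into 50 squares of 5 × 5 cm. Squares walked during 5 min were counted; mean ± SD, ANOVA with Bonferroni.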

[8] = Acute toxicity in po dosed Albino-Swiss mouse assessed as hyperactivity administered as single dose measured after 5 hrs until day 14; type: organism-based; settings: in vivo; outline: as §1
Mus musculus [9] = test: Ratio of diclofenac ED50 to compound ED50 for antinociceptive activity in po dosed Albino-Swiss mouse assessed as acetic acid-induced abdominal writhing compound administered 30 mins prior challenge measured over 30 mins post acetic acid challenge; type: functional, Abdomen

Structure (SMILES)	ED50 (Mus musculus [1]) [µmol/kg]	Activity (Mus musculus [2])	LD50 at 5 h [3] [mg/kg]	LD50 at 5 h [4] [mg/kg]	Activity (Mus musculus [5])	LD50 at 5 h [6] [mg/kg]	Activity (Mus musculus [7])	LD50 at 5 h [8] [mg/kg]	Ratio ED50 (Mus musculus [9])
OC[C@@H]1C[C@H](Cl)C[C@H](c2cccc3ccccc23)O1 (racemic)	28	–	–	–	–	–	–	–	–
COc1ccc2c(c1)c(CC(=O)OC[C@@H]1C[C@H](Cl)C[C@H](c3cccc4ccccc34)O1)c(C)n2C(=O)c1ccc(Cl)cc1 (racemic)	13.8	Non-toxic	> 2000	> 2000	Active	> 2000	Non-toxic	> 2000	–
COc1ccc2cc([C@H](C)C(=O)O)ccc2c1 [NAPROXEN]	21.8	–	–	–	–	–	–	–	–
CC(C)Cc1ccc(C(C)C(=O)OC[C@@H]2C[C@H](Cl)C[C@H](c3cccc4ccccc34)O2)cc1 (mixture of isomers)	10.3	Non-toxic	> 2000	> 2000	Active	> 2000	Non-toxic	> 2000	–
CC(=O)Oc1ccccc1C(=O)OC[C@@H]1C[C@H](Cl)C[C@H](c2cccc3ccccc23)O1 (racemic)	20.4	Non-toxic	> 2000	> 2000	Active	> 2000	Non-toxic	> 2000	–
COc1ccc2c(c1)c(CC(=O)O)c(C)n2C(=O)c1ccc(Cl)cc1 [INDOMETHACIN]	72.6	–	–	–	–	–	–	–	–
COc1ccc2cc(C(C)C(=O)OC[C@@H]3C[C@H](Cl)C[C@H](c4cccc5ccccc45)O3)ccc2c1 (mixture of isomers)	4.6	Non-toxic	> 2000	> 2000	Active	> 2000	Non-toxic	> 2000	–
CC(C(=O)O)c1cccc(C(=O)c2ccccc2)c1 (stereo unspecified) [KETOPROFEN]	46.6	–	–	–	–	–	–	–	–
O=C(Cc1ccccc1Nc1c(Cl)cccc1Cl)OC[C@@H]1C[C@H](Cl)C[C@H](c2cccc3ccccc23)O1 (racemic)	3.17	Non-toxic	> 2000	> 2000	Active	> 2000	Non-toxic	> 2000	>10
CC(C)Cc1ccc(C(C)C(=O)O)cc1 (stereo unspecified) [IBUPROFEN]	60.3	–	–	–	–	–	–	–	–
O=C(O)Cc1ccccc1Nc1c(Cl)cccc1Cl [DICLOFENAC POTASSIUM]	32.5	–	–	–	–	–	–	–	–
CC(C(=O)OC[C@@H]1C[C@H](Cl)C[C@H](c2cccc3ccccc23)O1)c1cccc(C(=O)c2ccccc2)c1 (mixture of isomers)	14	Non-toxic	> 2000	> 2000	Active	> 2000	Non-toxic	> 2000	–
CC(=O)Oc1ccccc1C(=O)O [ASPIRIN]	44.2	–	–	–	–	–	–	–	–
